Test results: paper PMC5503476 (Bioorganic & medicinal chemistry letters, 2017)
In brackets after ≈: the same amount, converted by molar mass.

Assays:
[1] = Aqueous solubility by HPLC-UV; assay type: physicochemical
wild-type HIV-1 (NL4-3) = test: Anti-HIV activity against wild-type HIV-1; assay type: cell-based; conditions: Human immunodeficiency virus 1, NL43, TZM-bl, read-out: EC50 NL4-3
Method in brief: (§1)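 Wild-type HIV-1 NL4-3 and the E138K+M184I resistant strain were tested in parallel in TZM-bl cells, with a reference NNRTI alongside. EC50 was read from luciferase reporter gene expression. New analogues were tested up to 100 ng/mL, with at least three experiments (n = 3). Fold change is the resistant-strain EC50 divided by the wild-type EC50.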

[2] = system: NL4-3 variant E138K+M184I; assay type: cell-based, HIV-1
Method in brief: as §1

Cytotoxicity = assay type: cell-based; conditions: human, TZM-bl cells
NL4-3 variant E138K = assay type: cell-based, HIV-1
[3] = Human plasma stability assay; assay type: in vitro ADME
[4] = 0.01 M HCl, pH 2, aqueous with cosolvent or surfactant or cyclodextrin
[5] = EC50(resistant viral strain)/EC50(wild-type viral strain)

half-life at 10 μg/mL [3] [days]	Structure (SMILES)	solubility kinetic at 4 h [1, 4] [µg/mL]	EC50 (wild-type HIV-1 (NL4-3)) [nM]	Resistance fold change (FC) E138K+M184I [2, 5]	EC50 ([2]; Human immunodeficiency virus 1, NL43, TZM-bl, read-out: EC50 E138K+M184I) [nM]	CC50 (Cytotoxicity) [µM]	Resistance fold change (FC) E138K (NL4-3 variant E138K; [5])	EC50 (NL4-3 variant E138K; Human immunodeficiency virus 1, NL43, TZM-bl, read-out: EC50 E138K) [nM]	solubility kinetic at 4 h ([1]; phosphate buffer, pH 7.4, aqueous with cosolvent or surfactant or cyclodextrin) [µg/mL]
–	Cc1cc(/C=C/C#N)cc(C)c1Nc1ccnc(Nc2ccc(C#N)cc2)n1 [compound 2, rilpivirine, reference compound]	86.8 (≈ 237 µM)	–	–	–	–	–	–	–
–	Cc1cc(/C=C/C#N)cc(C)c1Oc1cc(Nc2ccc(C#N)cc2)c(N)cc1C(N)=O [compound 3]	2.09 (≈ 4.94 µM)	1.82 ± 0.57	1.9	3.55 ± 1.02	> 23.6	1.9	3.55 ± 0.64	0.63 (≈ 1.49 µM)
3.33	CC(C)NCC(O)COc1cccc2ccccc12 (stereo not shown) [propranolol]	–	–	–	–	–	–	–	–
